Laboratory results from the M2OR odorant receptor database.
Substitutions are numbered along the chain they refer to.

How the values were obtained:
Settings in all cases: stereoisomer not certain
[1] = target: T1, OR5K1 (Homo sapiens) (UniProt Q8NHB7)
T1 sequence (whole entry): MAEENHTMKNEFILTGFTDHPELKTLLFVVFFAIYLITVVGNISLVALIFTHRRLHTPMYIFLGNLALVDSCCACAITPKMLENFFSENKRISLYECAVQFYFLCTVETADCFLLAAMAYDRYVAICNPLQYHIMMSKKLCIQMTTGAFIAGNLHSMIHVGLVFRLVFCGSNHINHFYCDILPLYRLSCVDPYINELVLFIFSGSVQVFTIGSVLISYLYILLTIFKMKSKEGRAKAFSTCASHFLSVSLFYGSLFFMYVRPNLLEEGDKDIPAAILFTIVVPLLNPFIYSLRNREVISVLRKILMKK
Summary of the method: (§1)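 Assay methods differ from source to source, frequently being transient luciferase assays in mammalian cell lines. For each receptor–molecule pair, the label responsive (active) applies when the original authors judged the measured signal statistically different from baseline, and non-responsive (inactive) applies otherwise.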

[2] = tested on: T2, OR5H1
T2 sequence (whole entry): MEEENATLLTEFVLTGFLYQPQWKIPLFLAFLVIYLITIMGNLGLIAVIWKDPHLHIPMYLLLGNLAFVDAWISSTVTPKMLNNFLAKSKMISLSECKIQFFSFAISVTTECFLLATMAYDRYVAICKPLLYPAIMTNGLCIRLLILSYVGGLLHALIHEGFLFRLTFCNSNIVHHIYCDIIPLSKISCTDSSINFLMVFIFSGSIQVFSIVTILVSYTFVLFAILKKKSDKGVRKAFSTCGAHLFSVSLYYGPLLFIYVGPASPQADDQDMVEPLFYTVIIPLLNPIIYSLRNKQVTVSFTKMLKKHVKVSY
Summary of the method: as §1

[3] = tested on: T3, OR5H2
T3 sequence (whole entry): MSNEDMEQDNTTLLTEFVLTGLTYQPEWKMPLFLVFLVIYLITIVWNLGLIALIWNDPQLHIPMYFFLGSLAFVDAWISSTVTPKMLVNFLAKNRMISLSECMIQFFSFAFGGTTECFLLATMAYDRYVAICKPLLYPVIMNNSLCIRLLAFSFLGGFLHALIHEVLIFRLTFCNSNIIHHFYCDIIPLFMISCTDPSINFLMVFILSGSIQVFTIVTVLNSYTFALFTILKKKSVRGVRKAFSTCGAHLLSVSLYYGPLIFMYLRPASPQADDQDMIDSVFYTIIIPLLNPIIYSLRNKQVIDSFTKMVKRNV
Summary of the method: as §1

[4] = target: T4, OR5H6 (Homo sapiens) (UniProt Q8NGV6)
T4 sequence (whole entry): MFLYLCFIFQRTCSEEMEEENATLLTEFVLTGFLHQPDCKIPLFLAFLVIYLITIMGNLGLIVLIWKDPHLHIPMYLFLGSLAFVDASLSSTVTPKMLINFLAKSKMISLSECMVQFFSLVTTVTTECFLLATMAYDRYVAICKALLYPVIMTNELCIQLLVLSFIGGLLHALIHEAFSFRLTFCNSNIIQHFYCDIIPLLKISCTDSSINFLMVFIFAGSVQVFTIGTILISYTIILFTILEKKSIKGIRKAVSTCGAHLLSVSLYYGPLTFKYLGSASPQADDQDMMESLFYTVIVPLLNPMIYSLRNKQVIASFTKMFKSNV
Summary of the method: as §1

[5] = target: T5, OR5I1 (Homo sapiens) (UniProt Q13606)
T5 sequence (whole entry): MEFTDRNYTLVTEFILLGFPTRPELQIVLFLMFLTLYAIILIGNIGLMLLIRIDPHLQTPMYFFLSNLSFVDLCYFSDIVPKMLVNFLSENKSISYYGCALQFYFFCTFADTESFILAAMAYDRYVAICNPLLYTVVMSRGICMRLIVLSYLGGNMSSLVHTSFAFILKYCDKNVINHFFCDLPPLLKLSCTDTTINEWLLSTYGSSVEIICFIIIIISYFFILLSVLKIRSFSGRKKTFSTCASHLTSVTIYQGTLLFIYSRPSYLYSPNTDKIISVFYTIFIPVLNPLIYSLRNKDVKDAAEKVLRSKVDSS
Summary of the method: as §1

[6] = target: T6, OR5J2 (Homo sapiens) (UniProt Q8NH18)
T6 sequence (whole entry): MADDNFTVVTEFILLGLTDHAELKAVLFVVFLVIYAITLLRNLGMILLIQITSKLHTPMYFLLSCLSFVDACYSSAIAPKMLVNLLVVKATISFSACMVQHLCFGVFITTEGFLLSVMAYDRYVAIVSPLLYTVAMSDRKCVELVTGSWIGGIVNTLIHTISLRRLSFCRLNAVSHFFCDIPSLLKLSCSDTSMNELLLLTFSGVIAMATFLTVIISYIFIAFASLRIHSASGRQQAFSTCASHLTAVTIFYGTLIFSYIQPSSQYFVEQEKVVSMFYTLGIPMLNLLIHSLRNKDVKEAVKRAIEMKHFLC
Summary of the method: as §1

[7] = target: T7, OR5K2 (Homo sapiens) (UniProt Q8NHB8)
T7 sequence (whole entry): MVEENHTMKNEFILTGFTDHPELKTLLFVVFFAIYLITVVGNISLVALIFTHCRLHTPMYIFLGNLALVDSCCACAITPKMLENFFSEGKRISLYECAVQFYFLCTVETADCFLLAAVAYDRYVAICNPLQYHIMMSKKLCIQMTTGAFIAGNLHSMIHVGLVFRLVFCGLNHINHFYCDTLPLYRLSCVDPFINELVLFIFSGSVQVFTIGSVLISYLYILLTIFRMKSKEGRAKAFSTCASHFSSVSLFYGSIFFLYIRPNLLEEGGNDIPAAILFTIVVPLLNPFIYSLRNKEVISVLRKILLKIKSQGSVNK
Summary of the method: as §1

[8] = tested on: T8, OR5K2 L197M
T8 sequence (whole entry): T7 sequence (whole entry) with L197M
Summary of the method: as §1

[9] = target: OR5H8 (Homo sapiens) (UniProt P0DN80)
Chain of OR5H8 (Homo sapiens) (P0DN80 whole entry): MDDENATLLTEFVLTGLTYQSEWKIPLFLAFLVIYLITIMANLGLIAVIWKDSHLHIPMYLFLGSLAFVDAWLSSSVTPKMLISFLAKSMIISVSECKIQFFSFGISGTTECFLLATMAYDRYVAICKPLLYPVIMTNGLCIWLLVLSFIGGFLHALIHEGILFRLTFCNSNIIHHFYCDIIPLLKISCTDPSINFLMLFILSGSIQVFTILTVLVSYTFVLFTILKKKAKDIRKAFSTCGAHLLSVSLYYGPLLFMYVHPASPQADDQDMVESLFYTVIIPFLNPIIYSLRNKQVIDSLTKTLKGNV
Summary of the method: as §1

[10] = tested on: OR5K1 F62L
Chain of OR5K1 F62L (as listed by the source, stated change not applied): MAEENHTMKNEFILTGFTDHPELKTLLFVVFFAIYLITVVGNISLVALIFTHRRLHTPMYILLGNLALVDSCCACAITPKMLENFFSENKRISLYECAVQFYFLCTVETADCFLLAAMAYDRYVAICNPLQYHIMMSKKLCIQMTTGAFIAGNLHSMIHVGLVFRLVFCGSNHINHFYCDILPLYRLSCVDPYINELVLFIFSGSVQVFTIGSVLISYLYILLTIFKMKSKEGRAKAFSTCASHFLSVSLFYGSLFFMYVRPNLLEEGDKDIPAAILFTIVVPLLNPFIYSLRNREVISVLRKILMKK
Summary of the method: as §1

Measured: odorant receptor agonist call

O=C(O)CCc1ccccc1
inactive: [1]

CCC1OC(C)=C(O)C1=O (centres undefined)
not listed: [9] | [10]
inactive: all other assays above

CCCc1ccc(O)c(OC)c1
inactive: [1]

CCCCCC(S)C(C)CO (centres undefined)
inactive: [3] | [4] | [6] | [1] | [7]

CC1=C(O)C(=O)OC1C (centres undefined)
not listed: [9] | [10]
inactive: all other assays above

CCCCCCC=CCCC=O
not listed: [2] | [9] | [10]
inactive: all other assays above

CCCC(S)CCOC(C)=O (centres undefined)
not listed: [9] | [10]
inactive: all other assays above

CC(C)=CC1CC(C)CCO1 (centres undefined)
inactive: [1]

CCCCCC=CC=O
inactive: [1]

CCC=CCC=O
inactive: [1]

Cc1ccc(O)cc1
inactive: [1]

CSSc1ccoc1C
inactive: [1]

CCC(C)C=O (centres undefined)
inactive: [1]

CCC=CCCC=CC=O
inactive: [1]

CC1CCCCCCCCCCCCC(=O)C1 (centres undefined)
inactive: [3] | [4] | [9] | [5] | [6] | [7]

COCCC(C)(C)S
inactive: [1]

CC(CO)CS (centres undefined)
inactive: [3] | [4] | [6] | [1] | [7]

COc1ccc2ccc(=O)oc2c1
inactive: [1]

Cc1cccc(C)c1O
inactive: [1]

Cc1cnc(C)c(C)n1
active: [1] | [10]
not listed: [9]
inactive: all other assays above

CCCCCCCC1CCC(=O)O1 (centres undefined)
inactive: [1]

Cc1cccc(O)c1
inactive: [1]

CCC(S)C(C)CO (centres undefined)
inactive: [3] | [4] | [6] | [1] | [7]

CC(C)CCCCCCCCCCC=O
inactive: [1]

CC1=NC(C)C(C)S1 (centres undefined)
active: [1]
not listed: [9] | [10]
inactive: all other assays above
